RGS4 pot – RGS4 potentiators or activators, primary screen, cell-based, HEK293 M3R inducible RGS4, calcium flux | carbachol calcium flux Fluo4; active compounds read low | B-score at 10 µM | actives 0.92% (n = 310,000) | AID 463111, 2010;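 active means B-score of the integrated calcium signal more than 4 SD below the library mean, with starting fluorescence not abnormally high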;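 further: negative B-score means reduced calcium response which marks RGS4 activation or potentiation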
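Reagent: ECmax carbachol challenge; Test system: M3R-expressing HEK293 line, RGS4 induced by doxycycline; Schedule: overnight RGS4 induction, 30 min dye load 37 °C, 20 min compound RT; Detection: calcium dye Fluo4 fluorescence; Read-out: Agonist-evoked peak-minus-minimum fluorescence over baseline, integrated ratio, B score.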
MrgX1 antagonist – antagonists of human MrgX1 receptor, primary screen, HEK293 cells, Fluo-4 calcium flux | B-score at 10 µM | Mas-related G-protein coupled receptor member X1 (Homo sapiens), Q96LB2 | AID 588676, 2011 | actives 1.3% (n = 310,000) | BAM8-22 antagonism; active compounds read low;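 active means calcium-response B-score plate-corrected more than 3 library SD below zero, starting fluorescence within 5 deviations, no agonist response on first addition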;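 further: peak minus trough fluorescence over baseline after final BAM8-22 challenge near maximal dose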
Target sequence (Q96LB2 whole entry, looked up): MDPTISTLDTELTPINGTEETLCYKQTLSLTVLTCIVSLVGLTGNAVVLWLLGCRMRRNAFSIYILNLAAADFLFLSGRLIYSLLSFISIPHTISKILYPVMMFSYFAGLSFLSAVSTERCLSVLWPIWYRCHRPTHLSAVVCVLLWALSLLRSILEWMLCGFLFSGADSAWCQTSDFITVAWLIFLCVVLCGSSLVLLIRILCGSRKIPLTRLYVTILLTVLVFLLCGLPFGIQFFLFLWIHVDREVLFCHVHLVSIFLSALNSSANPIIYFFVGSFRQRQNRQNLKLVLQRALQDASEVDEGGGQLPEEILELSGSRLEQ
MrgX1 allo act – positive allosteric modulators of MrgX1, primary screen, HEK293 cells, Fluo-4 calcium flux; FDSS; active compounds read high; B-score at 10 µM; actives 0.63% (n = 310,000); AID 588675, 2011;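 active means plate-corrected calcium response at least 3 library SD above typical, normal starting fluorescence, not activating the receptor alone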;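 further: compound read alongside a low EC10 to EC30 dose of BAM8-22 agonist; peak minus trough fluorescence over baseline measured at the second addition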
RGS4 block – RGS4 inhibitors, primary screen, cell-based, HEK293 M3R inducible RGS4, calcium flux; Regulator of G-protein signaling 4 (Homo sapiens), P49798; B-score at 10 µM; actives 0.45% (n = 310,000); AID 463165, 2010; Fluo-4 calcium flux; active compounds read high; triggered by carbachol at its EC20;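 active means B-score, a plate-corrected calcium signal, over three deviations above library mean, with baseline fluorescence within five deviations of library mean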;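 further: RGS4 expression induced by doxycycline in cells with stable M3 receptor; B-score is computed from the integrated fluorescence ratio over baseline after carbachol; higher B-score means a larger calcium signal and so more RGS4 inhibition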
Target sequence (P49798 whole entry, looked up): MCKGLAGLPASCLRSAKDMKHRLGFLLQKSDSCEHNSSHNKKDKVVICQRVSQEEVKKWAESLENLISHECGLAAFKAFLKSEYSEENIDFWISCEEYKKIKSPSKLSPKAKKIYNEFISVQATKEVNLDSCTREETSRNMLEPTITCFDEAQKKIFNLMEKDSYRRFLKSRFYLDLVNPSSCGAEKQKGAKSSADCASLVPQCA
MrgX1 ag – agonists of human MrgX1 receptor, primary screen, HEK293 cells, Fluo-4 calcium flux; AID 588627, 2011; Fluo-4 calcium fluorescence, agonist mode; active compounds read high; B-score at 10 µM; Mas-related G-protein coupled receptor member X1 (Homo sapiens), Q96LB2; actives 0.44% (n = 310,000);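 active means calcium response B-score plate-corrected fluorescence ratio at least 3 library SD, with starting fluorescence B-score inside 5 SD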
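Material: MrgX1-expressing HEK293 cells; input: 15,000 cells per well; doses: test compound given as first of three sequential additions; schedule: overnight plating before 1 h dye loading; technique: Fluo-4 NW calcium-flux fluorescence, kinetic read; evaluation: baseline-normalised fluorescence change ratio, B-scored; control set: plate-wise positive and negative controls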
RGS4 block valid – enhanced carbachol calcium response, M3R/RGS4 cells, RGS4 inhibitor project, cell-based, validation screen, HEK293 M3R/RGS4, calcium flux; shares compounds with RGS4 block; actives 65% (n = 1,700); calcium response, % at 10 µM; carbachol calcium Fluo-4 fluorescence; carbachol added at its EC20; 0 = buffer wells, 100 = carbachol control;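 active means duplicate-averaged calcium response above the buffer-only control mean plus 5 SD of those controls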;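 further: integrated fluorescence ratio F max minus min over baseline F0; higher response in RGS4-induced cells means RGS4 inhibition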
RGS4 uninduced – carbachol calcium response in non-induced M3R cells, confirmation, counter-screen for RGS4 inhibitor project, cell-based, HEK293 M3R; carbachol calcium Fluo-4; submaximal (EC20) carbachol stimulus; buffer wells 0%, carbachol control wells 100%; actives 20% (n = 1,900); activity (percent), % at 10 µM; shares compounds with RGS4 block; call rule not given here;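 further: RGS4 induction absent so cells express M3R without RGS4; higher means more calcium signal and flags a non-specific hit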
RGS4 inh ctr2 – signal in non-induced cells without carbachol, RGS4 inhibitor counter-screen; actives 22% (n = 1,900); AID 493001; shares compounds with RGS4 block; calcium response (agonist-mode artifact), % at 10 µM; HEK293 M3R/RGS4 non-induced, Fluo-4 calcium, no carbachol; normalised: buffer wells 0%, carbachol wells 100%;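 active means duplicate-averaged calcium rise in uninduced cells above buffer wells' mean plus 5 SD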
An asterisk follows results filed as active; i = inactive; · = not tested or not shown. A selection: hits, their analogues and other compounds. The true share with any hit is near 3.5%.

SMILES | RGS4 pot | MrgX1 antagonist | MrgX1 allo act | RGS4 block | MrgX1 ag | RGS4 block valid | RGS4 uninduced | RGS4 inh ctr2
COc1ccc(OC)c(S(=O)(=O)N2CCCC(C(=O)N3CCOCC3)C2)c1 (centres undefined) | i | i | i | 4.8* | i | i | i | i
Cc1cccc(-n2c3nc(=O)[nH]c(=O)c-3cc3c(C)nn(-c4ccccc4)c32)c1C | i | i | i | 7* | i | i | i | i
Oc1c(Br)cc(Cl)cc1C=Nc1ccc(N2CCOCC2)cc1 | i | i | i | i | i | · | i | 26%*
O=C(/C=C/c1cccnc1)c1ccc(F)c(F)c1 | i | i | i | 21* | i | 27%* | 46%* | i
Cc1cc(Nc2ccccc2)nc(-c2ccccc2O)n1 | i | i | i | i | i | · | · | ·
O=C1CCCC(O)=C1C(C#Cc1ccccc1)C1=C(O)CCCC1=O | i | i | i | 6.7* | 27* | 50%* | i | 11%*
COc1cccc(/C=C(/C(=O)OCC(=O)NC2CCCCCCC2)c2ccccc2)c1 | i | i | i | 5* | i | i | i | 7.0%*
Cc1noc(NS(=O)(=O)c2ccc(N/C=C\C(=O)c3ccncc3)cc2)c1C | i | i | i | i | i | · | i | i
COC(=O)c1cc(=O)n(Cc2ccco2)c(=Nc2ccc(F)cc2)s1 | i | i | i | 6.1* | i | 15%* | 44%* | i
Cc1ccc(-n2c(O)c(/C=C3/C(c4ccccc4)=Nc4ccccc43)c(=O)[nH]c2=O)cc1 | i | i | i | 9.8* | 29* | 5.0%* | i | 49%*
CC(NC(=O)C1CCCN1S(=O)(=O)c1cccc2nsnc12)c1ccccc1 (centres undefined) | i | i | i | i | i | · | · | ·
O=C(C1=C(O)C(=O)N(Cc2ccco2)C1c1cccc(Cl)c1)c1ccco1 (centres undefined) | i | i | i | i | i | i | i | i
CN1CCN(C(=O)c2ccc(CNS(=O)(=O)c3cccc(Cl)c3)cc2)CC1 | i | i | i | i | i | · | · | ·
Cc1oc(-c2cccc(Cl)c2)nc1CS(=O)(=O)CC(=O)NC1CCCC1 | i | i | i | i | i | · | · | ·
O=C(NCCC(=O)N1CCC2(CC1)NCCc1[nH]cnc12)c1cccc(Cl)c1 | i | i | i | i | i | · | · | ·
Nc1nc(Cl)cc(N2CCCC2)n1 | i | i | i | i | i | · | · | ·
CC(=O)Nc1cccc(C(=O)/C=C/c2ccc(N(C)C)cc2)c1 | i | i | i | i | 63* | i | i | 156%*
CCn1c2ccccc2c2cc(NC(=O)c3coc(=O)c(Br)c3)ccc21 | i | i | i | i | i | · | · | ·
COc1cccc(CNC(=O)CSCc2cnn(-c3ccccc3)c2-n2cccc2)c1 | i | i | i | i | i | · | · | ·
Nc1cc(=O)[nH]c(SCC(=O)Nc2cccc(Cl)c2)n1 | i | i | i | i | i | · | · | ·
CCC(C)Nc1nc2c(c(=O)[nH]c(=O)n2C)n1CCC(C)C (centres undefined) | i | i | i | i | i | i | i | i
CCC(C)NC(=O)CCc1c(C)nc2c(c(C)nn2-c2ccccc2)c1C (centres undefined) | i | i | i | i | i | · | · | ·
COc1ccc(OC)c(S(=O)(=O)Nc2ccc(-c3ccc4nncn4n3)cc2)c1 | i | i | i | i | i | · | · | ·
CCn1c(=O)c(C(=O)CN2CCN(S(=O)(=O)c3ccc(C)cc3C)CC2)c(N)n(Cc2ccccc2)c1=O | i | i | i | i | i | · | · | ·
COc1cccc(/C=C(/C(=O)OCC(=O)NCC2CCCO2)c2ccccc2)c1 (centres undefined) | i | i | i | i | i | · | · | ·
SMILES | RGS4 pot | MrgX1 antagonist | MrgX1 allo act | RGS4 block | MrgX1 ag | RGS4 block valid | RGS4 uninduced | RGS4 inh ctr2
CCOc1cc(CN2CCCCC2)ccc1OC | i | i | i | i | i | · | · | ·
Cc1ccc(-n2nc3c(=O)n(CC(=O)NCCc4cccs4)nc(C)c3c2C)cc1 | i | i | i | i | i | i | i | i
CCOC(=O)c1c(C)[nH]c(C(=O)CN2C(=O)NC(C)(c3ccc(C)cc3)C2=O)c1C (centres undefined) | i | i | i | i | i | i | i | 7.5%*
COc1ccc(Br)cc1C(=O)Nc1cccc(NC(=O)c2ccco2)c1 | i | i | i | i | i | · | · | ·
CCN(CC)c1nc2c(c(=O)n(C)c(=O)n2C)n1CCCc1ccccc1 | i | i | i | i | i | · | · | ·
CN1C/C(=C/c2ccncc2)C(=O)/C(=C/c2ccncc2)C1 | i | i | i | 21* | i | 80%* | i | i
Cc1noc(NS(=O)(=O)c2ccc(N/C=C/C(=O)c3ccncc3)cc2)c1C | i | i | i | i | i | i | i | i
CCOCCCNC(=O)c1cn(C)c2ccc(S(=O)(=O)N3CCCCC3)cc2c1=O | i | i | i | i | i | · | · | ·
CSCCC(NS(=O)(=O)c1ccc(C)cc1)C(=O)NC1CCCCCC1 (centres undefined) | i | i | i | i | i | · | i | i
CC(Nc1nc(-c2ccc(F)cc2)cs1)c1nc2cc(Cl)c(N3CCCCC3)cc2n1CCOCCO (centres undefined) | i | i | i | i | i | i | i | i
CCOc1ccc(-c2nnc(SCC(=O)Nc3ccc4c(c3)c3ccccc3n4CC)n2N)cc1 | i | i | i | i | i | i | i | i
CC(=O)Nc1cccc(C(=O)/C=C/c2ccc(F)cc2)c1 | i | i | i | i | i | i | i | 10%*

High-throughput results deposited in PubChem BioAssay by Johns Hopkins Ion Channel Center.
